ChEMBL document CHEMBL1154236, “Monoterpenes from Paeonia albiflora and their inhibitory activity on nitric oxide production by lipopolysaccharide-activated microglia” (J Nat Prod, 2009)

Test system: N9
Assay: Antiinflammatory activity against mouse N9 cells assessed as inhibition of LPS-induced nitric oxide production after 48 hrs by Griess reaction relative to control
Type: functional, cell-based
Conditions: Homo sapiens, N9, 48 h
Method in brief: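 Murine N9 microglia (IMDM, 5% heat-inactivated FBS, 2 mM L-glutamine, 5 × 10^-5 M 2-mercaptoethanol), 1 × 10^5 cells/well, precultured 24 h at 37 °C, 5% CO2. Then LPS 1 µg/mL plus compound (DMSO stock diluted in PBS pH 7.4, DMSO ≤0.1%) for 48 h. Supernatant nitrite read by Griess reagent, 15 min room temperature, A540. Expressed as % of LPS-only response. IC50 from linear/nonlinear regression, n = 3. Curcumin positive control.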

- IC50: > 100 µM
SMILES: COC1O[C@@]2(C)CC(=O)[C@@H]3C[C@]2(O[C@@H]2O[C@H](CO)[C@@H](O)[C@H](O)[C@H]2O)[C@@]13COC(=O)c1ccccc1 (stereo partly specified)
